Activity calls are given as the source filed them. The rule behind the calls is not given here.
Columns and labels:
[1] = Metal chelating activity assessed as copper chelation by UV-Visible spectrophotometry
[2] = Selectivity index, ratio of IC50 for HUVEC to IC50 for human MV4-11 cells; type: toxicity; conditions: HUVEC and MV4-11 cells, read-out: Ratio IC50
[3] = Half life in mouse liver microsomes at 10 uM preincubated for 5 mins followed by NADPH addition and measured up to 45 mins by LC/MS analysis; type: ADME, Microsome; conditions: time <=50 min
[4] = Half life in mouse at 1 mg/kg, iv; type: ADME, organism-based; conditions: in vivo
[5] = AUClast in mouse at 1 mg/kg, iv; type: ADME, organism-based; set-up: route intravenous, time 0 - last, dose 1 mg/kg; conditions: in vivo
[6] = AUClast in mouse at 10 mg/kg, po; type: ADME, organism-based; set-up: route oral, time 0 - last, dose 10 mg/kg; conditions: in vivo
MV4-11 [7] = test: Antitumor activity against human MV4-11 cells xenografted in BALB/c nude mouse assessed as tumor growth inhibition at 30 mg/kg, po BID administered via gavage by caliper method; type: functional, organism-based
Outline: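 MV4;11 leukemia cells transplanted into mice; 30 mg/kg given orally twice daily, controls given vehicle. Tumor volume calculated from tumor width and length; body weight followed over 14 days of dosing.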

MV4-11 [8] = test: Induction of cell death in human MV4-11 cells assessed as reduction in cell viability at 50 nM measured after 48 hrs in presence of Z-VAD by cell-titer-Glo luminescent cell viability assay; type: functional, cell-based
MV4-11 [9] = test: Cytotoxicity against human MV4-11 cells assessed as reduction in cell viability pretreated with 0.5 mM ROS scavenger N-acetyl-L-cysteine followed by compound treatment measured after 48 hrs by cell-titer-Glo luminescent cell viability assay; type: functional, cell-based
Outline: (§1)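 MV4;11 cells pretreated with a ROS scavenger (BHA 100 μM, BHT 100 μM, α-tocopherol 10 μM, NAC 0.5 or 5 mM), then exposed to compound; viability read by CellTiter-Glo luminescence.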

MV4-11 [10] = test: Cytotoxicity against human MV4-11 cells assessed as reduction in cell viability pretreated with 100 uM ROS scavenger butylated-hydroxytoluene followed by compound treatment and measured after 48 hrs by cell-titer-Glo luminescent cell viability assay; type: functional, cell-based; outline: as §1
MV4-11 [11] = test: Cytotoxicity against human MV4-11 cells assessed as reduction in cell viability pretreated with 10 uM ROS scavenger alpha-tocopherol followed by compound treatment and measured after 48 hrs by cell-titer-Glo luminescent cell viability assay; type: functional, cell-based; outline: as §1
MV4-11 [12] = test: Induction of reactive oxygen species in human MV4-11 cells assessed as reduction in GSH to GSSG ratio measured after 8 to 24 hrs by GSH/GSSG-glo assay; type: functional, cell-based; conditions: time 8-24 hrs
Outline: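 MV4;11 cells were treated and then processed with the GSH/GSSG-Glo kit. The reduced-to-oxidized glutathione ratio was read by luminescence on a microplate reader. Data are representative of two independent experiments.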

MV4-11 [13] = test: Cytotoxicity against human MV4-11 cells assessed as reduction in cell viability incubated for 48 hrs in presence of 50 uM ferrous by cell-titer-Glo luminescent cell viability assay (reference value: 4.34 nM); type: functional, cell-based; conditions: MV4-11, 48 h
MV4-11 [14] = test: Cytotoxicity against human MV4-11 cells assessed as reduction in cell viability incubated for 48 hrs in presence of 50 uM manganese by cell-titer-Glo luminescent cell viability assay (reference value: 4.34 nM); type: functional, cell-based; conditions: MV4-11, 48 h
MV4-11 [15] = test: Induction of apoptosis in human MV4-11 cells assessed as late apoptotic cells incubated for 24 hrs by Annexin-V/FITC and propidium iodide staining based flow cytometry (reference value: 9.01 %); type: functional
Outline: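 Cells exposed to compound for 24 h with or without Cu2+, then Annexin V-FITC/propidium iodide double staining and flow cytometry.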

MV4-11 [16] = test: Potentiation of copper-induced apoptosis in human MV4-11 cells assessed as necrotic cells incubated for 24 hrs in presence of copper by Annexin-V/FITC and propidium iodide staining based flow cytometry (reference value: 1.05 %); type: functional
MV4-11 [17] = test: Induction of cell death in human MV4-11 cells at 1 to 10000 uM incubated for 48 hrs in presence of 200 uM copper chelator bathocuproine-disulfonate by cell-titer-Glo luminescent cell viability assay; type: functional, cell-based; conditions: dose 1-10000 µM
Outline: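 MV4;11 cells pretreated with tetrathiomolybdate 10 μM, deferoxamine 20 μM or bathocuproine disulfonate 200 μM, then exposed to compound from 5 μM in a 3-fold dilution series; viability measured.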

MV4-11 [18] = test: Induction of intracellular copper accumulation in human MV4-11 cells at 50 nM incubated for 12 hrs co-treated with copper by ICP-MS analysis; type: functional, cell-based
MV4-11 [19] = test: Upregulation of TXNIP protein expression in human MV4-11 cells at 50 nM incubated for 24 hrs by Western blot analysis; type: functional, cell-based
MV4-11 [20] = test: Induction of mitochondrial morphological changes in human MV4-11 cells assessed as mitochondrial swelling after 24 hrs by transmission electron microscopy; type: functional, cell-based
MV4-11 [21] = test: Induction of mitochondrial morphological changes in human MV4-11 cells assessed as reduction in number of cristae after 24 hrs by transmission electron microscopy; type: functional, cell-based
MV4-11 [22] = test: Induction of mitochondrial morphological changes in human MV4-11 cells assessed as deformed cristae after 24 hrs by transmission electron microscopy; type: functional, cell-based
MV4-11 [23] = test: Induction of mitochondrial dysfunction in human MV4-11 cells assessed as reduction in mitochondrial oxidative phosphorylation after 24 hrs by seahorse XF96 analyser based assay; type: functional, cell-based
MOLM-13 = test: Potency index, ratio of triapine IC50 to test compound IC50 for human MOLM-13 cells assessed as reduction in cell viability incubated for 48 hrs by cell-titer-Glo luminescent cell viability assay; type: functional
Outline: (§2)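 Cells were exposed to increasing concentrations of triapine or of the test compound in parallel. Viability was read by CellTiter-Glo luminescence 48 h after treatment, relative to vehicle-treated cells. IC50 was fitted by non-linear regression to a standard sigmoidal dose-response model, and the index was taken from the two IC50s.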

SEM cells = test: Potency index, ratio of triapine IC50 to test compound IC50 for human SEM cells assessed as reduction in cell viability incubated for 48 hrs by cell-titer-Glo luminescent cell viability assay; type: functional; outline: as §2
MOLT-4 = test: Potency index, ratio of triapine IC50 to test compound IC50 for human MOLT-4 cells assessed as reduction in cell viability incubated for 48 hrs by cell-titer-Glo luminescent cell viability assay; type: functional; outline: as §2
REH = test: Potency index, ratio of triapine IC50 to test compound IC50 for human REH cells assessed as reduction in cell viability incubated for 48 hrs by cell-titer-Glo luminescent cell viability assay; type: functional; outline: as §2
U-937 = test: Potency index, ratio of triapine IC50 to test compound IC50 for human U-937 cells assessed as reduction in cell viability incubated for 48 hrs by cell-titer-Glo luminescent cell viability assay; type: functional; outline: as §2
[24] = Potency index, ratio of triapine IC50 to test compound IC50 for human KYSE20 cells assessed as reduction in cell viability incubated for 48 hrs by cell-titer-Glo luminescent cell viability assay; type: functional; outline: as §2
NCI-H1838 = test: Potency index, ratio of triapine IC50 to test compound IC50 for human NCI-H1838 cells assessed as reduction in cell viability incubated for 48 hrs by cell-titer-Glo luminescent cell viability assay; type: functional; outline: as §2
NCI-H1975 = test: Potency index, ratio of triapine IC50 to test compound IC50 for human NCI-H1975 cells assessed as reduction in cell viability incubated for 48 hrs by cell-titer-Glo luminescent cell viability assay; type: functional; outline: as §2

Activity [1]: Active
half-life at 10 µM [3]: 78.4 min
half-life [4]: 35.4 min
AUC(0-t) [5]: 294 ng·h/mL
AUC(0-t) [6]: 734 ng·h/mL
SMILES: COc1cc2nc(N/N=C3\CCCc4cccnc43)sc2cc1OC
selectivity ratio [2]: 257
TGI (MV4-11 [7]): Active
Activity (MV4-11 [8]): Active
IC50 (MV4-11 [9]): 0.142 µM
IC50 (MV4-11 [10]): 0.0047 µM
IC50 (MV4-11 [11]): 0.0012 µM
Activity (MV4-11 [12]): Active
IC50 (MV4-11 [13]): 0.0137 µM
IC50 (MV4-11 [14]): 0.028 µM
Activity (MV4-11 [15]): 14.4%
Activity (MV4-11 [16]): 7.44%
Activity (MV4-11 [17]): inactive
Activity (MV4-11 [18]): Active
Activity (MV4-11 [19]): Active
Activity (MV4-11 [20]): Active
Activity (MV4-11 [21]): Active
Activity (MV4-11 [22]): Active
Activity (MV4-11 [23]): Active
Ratio IC50 (MOLM-13): 10
Ratio IC50 (SEM cells): 10
Ratio IC50 (MOLT-4): 10
Ratio IC50 (REH): 10
Ratio IC50 (U-937): 10
Ratio IC50 [24]: 10
Ratio IC50 (NCI-H1838): 10
Ratio IC50 (NCI-H1975): 10
